From ChEMBL document CHEMBL1159047, “Synthesis and biological evaluation of antitumour-active betulin derivatives” (Bioorg Med Chem, 2010)
Calls of active or inactive are those of the source.

Assays:
HCT-116 = assay: Growth inhibition of human HCT116 cells at 30 uM after 96 hrs by SRB assay; assay type: functional, cell-based
Outline: (§1)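 Same SRB set-up: RPMI 1640 with 10% FBS at 37 °C, 5% CO2, and a 96 h exposure starting 24 h after seeding (DMSO or DMF ≤0.5% final). Percent viable cells relative to untreated controls is read at 30 µM, the top concentration of the 0–30 µM dilution series. Cells were fixed with TCA, stained with SRB and read at 570 nm; ≥3 independent experiments.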

Homo sapiens = species: Homo sapiens; assay: Growth inhibition of human Liposarcoma cells at 30 uM after 96 hrs by SRB assay; assay type: functional; outline: as §1
SW480 = assay: Growth inhibition of human SW480 cells at 30 uM after 96 hrs by SRB assay; assay type: functional, cell-based; outline: as §1
FaDu = assay: Growth inhibition of human FADU cells at 30 uM after 96 hrs by SRB assay; assay type: functional, cell-based; outline: as §1
HT-29 = assay: Growth inhibition of human HT-29 cells at 30 uM after 96 hrs by SRB assay; assay type: functional, cell-based; outline: as §1
A253 = assay: Growth inhibition of human A253 cells at 30 uM after 96 hrs by SRB assay; assay type: functional, cell-based; outline: as §1
A2780 = assay: Growth inhibition of human A2780 cells at 30 uM after 96 hrs by SRB assay; assay type: functional, cell-based; outline: as §1
A-431 = assay: Growth inhibition of human A431 cells at 30 uM after 96 hrs by SRB assay; assay type: functional, cell-based; outline: as §1
HCT-8 = assay: Growth inhibition of human HCT8 cells at 30 uM after 96 hrs by SRB assay; assay type: functional, cell-based; outline: as §1
A549 = assay: Growth inhibition of human A549 cells at 30 uM after 96 hrs by SRB assay; assay type: functional, cell-based; outline: as §1
DLD-1 = assay: Growth inhibition of human DLD1 cells at 30 uM after 96 hrs by SRB assay; assay type: functional, cell-based; outline: as §1
SW-1736 = assay: Growth inhibition of human SW1736 cells at 30 uM after 96 hrs by SRB assay; assay type: functional, cell-based; outline: as §1
8505C = assay: Growth inhibition of human 8505C cells at 30 uM after 96 hrs by SRB assay; assay type: functional, cell-based; outline: as §1
518A2 = assay: Growth inhibition of human 518A2 cells at 30 uM after 96 hrs by SRB assay; assay type: functional, cell-based; outline: as §1

Measured: growth inhibition (GI)

C=C(C)[C@@H]1CC[C@]2([C@H](O)CC(=O)OCC)CC[C@]3(C)[C@H](CC[C@@H]4[C@@]5(C)CC[C@H](OC)C(C)(C)[C@@H]5CC[C@]43C)[C@@H]12
inactive: HCT-116 | Homo sapiens | SW480 | FaDu | HT-29 | A253 | A2780 | A-431 | HCT-8 | A549 | DLD-1 | SW-1736 | 8505C | 518A2

C=C(C)[C@@H]1CC[C@]2(/C=C/C(=O)OCC)CC[C@]3(C)[C@H](CC[C@@H]4[C@@]5(C)CC[C@H](OC(C)=O)C(C)(C)[C@@H]5CC[C@]43C)[C@@H]12
inactive: HCT-116 | Homo sapiens | SW480 | FaDu | HT-29 | A253 | A2780 | A-431 | HCT-8 | A549 | DLD-1 | SW-1736 | 8505C | 518A2
